The values below come from BindingDB's records for doi:10.1021/jm0300274 (The University of Georgia, 2003).

In the test the test system is HIV-1 (antiviral activity in human PBM cells). The test can be described thus: Anti-HIV-1 activity determined in human peripheral blood mononuclear PBM cells, expressed as EC50. The gist of the method:
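PHA-stimulated (2-3 days) human PBM cells from healthy seronegative donors were infected with HIV-1 LAI for 1 h in bulk, then placed into 10-fold serial compound dilutions. Medium contained IL-2 and DEAE-dextran. After 5 days at 37 °C, supernatant virus was pelleted and RT activity measured. EC50 was taken from the concentration-response curve by the median effect method.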
The EC50 is the concentration at which the effect is half-maximal. `Cc1cn([C@H]2CC(F)(F)[C@H](CO)O2)c(=O)[nH]c1=O` showed an EC50 above 100 µM.
`Nc1ccn([C@@H]2CC(F)(F)[C@H](CO)O2)c(=O)n1` returned a concentration for a half-maximal effect (EC50) of 11.5 µM.
Compound `Cc1cn([C@@H]2CC(F)(F)[C@H](CO)O2)c(=O)[nH]c1=O` gave a concentration for a half-maximal effect (EC50) above 100 µM.
Next, `Nc1ncnc2c1ncn2[C@@H]1CC(F)(F)[C@H](CO)O1`: above 100 µM; `O=c1[nH]cnc2c1ncn2[C@H]1CC(F)(F)[C@H](CO)O1`: above 100 µM; `Nc1ncnc2c1ncn2[C@@H]1C=C(F)[C@H](CO)O1`: above 100 µM.
The compound `Nc1ccn([C@H]2CC(F)(F)[C@H](CO)O2)c(=O)n1` had an EC50 above 100 µM.
With `Cc1cn([C@H]2C=C(F)[C@H](CO)O2)c(=O)[nH]c1=O`, the EC50 was above 100 µM.
Take `O=c1ccn([C@@H]2CC(F)(F)[C@H](CO)O2)c(=O)[nH]1`: the EC50 is above 100 µM.
In the case of `Nc1nc2c(ncn2[C@H]2C=C(F)[C@H](CO)O2)c(=O)[nH]1` it was above 100 µM; in that of `Nc1nc(=O)n([C@H]2CC(F)(F)[C@H](CO)O2)cc1F`, above 100 µM.
Take `Cc1cn([C@@H]2C=C(F)[C@H](CO)O2)c(=O)[nH]c1=O`: the half-maximal effective concentration (EC50) is above 100 µM.
In turn, `O=c1[nH]cnc2c1ncn2[C@@H]1CC(F)(F)[C@H](CO)O1` came in with an EC50 above 100 µM.
In the case of `Nc1nc2c(ncn2[C@H]2CC(F)(F)[C@H](CO)O2)c(=O)[nH]1`, the EC50 was above 100 µM.
In the case of `Nc1nc(=O)n([C@@H]2CC(F)(F)[C@H](CO)O2)cc1F`, the concentration for a half-maximal effect (EC50) came to 8.8 µM.
In turn, `Nc1nc2c(ncn2[C@@H]2CC(F)(F)[C@H](CO)O2)c(=O)[nH]1` came in with an EC50 above 100 µM.
Next, `O=c1ccn([C@H]2CC(F)(F)[C@H](CO)O2)c(=O)[nH]1`: above 100 µM.
In turn, `Nc1nc2c(ncn2[C@@H]2C=C(F)[C@H](CO)O2)c(=O)[nH]1` had a concentration giving a half-maximal response (EC50) of 38.5 µM.
On to `Nc1ncnc2c1ncn2[C@H]1C=C(F)[C@H](CO)O1`, for which the EC50 was above 100 µM.
In the case of `O=c1[nH]cnc2c1ncn2[C@H]1C=C(F)[C@@H](CO)O1` it was above 100 µM; in that of `Nc1ncnc2c1ncn2[C@H]1CC(F)(F)[C@H](CO)O1`, above 100 µM.
